The source made the active and inactive calls. The calls are words filed in the database; no cut-off is given here.
Legend:
Rattus norvegicus [1] = experiment: Compound tested for % reversal of DOPA accumulation at an intraperitoneal dose of 30 mg/kg.; assay type: functional
In short: (§1)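 Rats dosed 1 h before sacrifice, with GBL (750 mg/kg ip) at 30 min and NSD 1015 (100 mg/kg ip) at 25 min before sacrifice. Striatal DOPA measured by HPLC with electrochemical detection. Value is percent reversal of the GBL-induced DOPA rise.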

Rattus norvegicus [2] = experiment: Compound tested for % inhibition of DA neuronal firing at an intraperitoneal dose of 2.5 mg/kg.; assay type: functional; conditions: ip
[3] = target: Dopamine receptor (Rattus norvegicus) (UniProt P25115+P19020+P30729+P18901+P61169); experiment: Inhibitory binding activity against dopamine receptor in rat striatal membranes using [3H]HAL as the radioligand.; assay type: cell membranes; design: concentration or dose not given beside the values; conditions: Striatum; Membrane; concentration not given here
In short: (§2)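 [3H]Haloperidol displacement from rat striatal DA receptors, run in duplicate. IC50 obtained by nonlinear regression from four to five concentrations.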

Mus musculus [4] = experiment: Inhibition of mouse intraperitoneally.; assay type: functional; conditions: ip
In short: (§3)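 Inhibition of exploratory locomotor activity, scored together with motor coordination (ataxia). ED50 generated from four to five doses, with 5–12 animals per dose.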

[5] = Compound tested for its liability for extrapyramidal side effects (EPS) in terms of no. of animals showing signs of EPS/no. of animals tested upon peroral administration at a dose of 2.5 mg/Kg; 3/3; assay type: functional
[6] = Compound was tested for its inhibition of Sidman avoidance after peroral administration in Squirrel monkeys.; assay type: functional; conditions: po
In short: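 Sidman avoidance in mature squirrel monkeys, oral dosing. ED50 ± SEM generated from three doses, four animals per dose.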

Rattus norvegicus [7] = experiment: Inhibition of rat locomotor activity after being administered perorally.; assay type: functional; conditions: po; in short: as §3
Rattus norvegicus [8] = experiment: Compound tested for % reversal of DOPA accumulation at an intraperitoneal dose of 30 mg/kg; Inactive; assay type: functional, organism-based; design: dose 30 mg/kg; in short: as §1
Dopamine receptor = experiment: Compound was tested for inhibitory binding activity against Dopamine receptor in rat striatal membranes using [3H]HAL as the radioligand.; assay type: cell membranes, Striatum, Membrane; in short: as §2
Rattus norvegicus [9] = experiment: Percentage of rats showing signs of stereotyped behavior at 30 mg/kg subcutaneous dose and followed 1 hr later by 10 mg/kg sc of SKF-38393 and animals observed for 30 min postdose before being; assay type: functional
In short: (§4)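 Naive rats, six per dose, received compound, then SKF 38393 (10 mg/kg sc) 1 h later. They were rated for repetitive rearing, head-swaying, sniffing, licking and gnawing of at least 5 s duration. Result given as the percentage of rats showing stereotypy.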

Rattus norvegicus [10] = experiment: Percentage of rats showing signs of stereotyped behavior at 30 mg/kg subcutaneous dose and animals observed for 30 min postdose.; assay type: functional
Rattus norvegicus [11] = experiment: Compound tested for its effect on reversal of 6-OHDA induced depression in rats after sc administration.; assay type: functional
In short: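 Rats lesioned at least 1 month earlier with 6-OHDA (20 μg icv) plus pargyline (50 mg/kg ip) and desipramine (25 mg/kg ip), giving about 90% brain DA depletion. Drug given sc, then locomotor activity recorded for 30 min from dosing. ED200 estimated from three or four doses, six rats per dose.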

Rattus norvegicus [12] = experiment: Compound tested for its effective dose to inhibit rat locomotor activity after sc administration of the compound.; assay type: functional
In short: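 Rats dosed sc, with locomotor activity recorded for 30 min immediately after dosing. ED50 generated from four to five doses using 5–12 animals per dose, reported with ±95% confidence limits.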

Rattus norvegicus [13] = experiment: Compound tested for % reversal of DOPA accumulation at an intraperitoneal dose of 30 mg/kg. Negative value in parenthesis indicates further % increase in DOPA levels over GBL-induced increase.; assay type: functional; in short: as §1
Rattus norvegicus [14] = experiment: Effect on DOPA accumulation level at an intraperitoneal dose of 30 mg/kg in rat.; assay type: functional
Mus musculus [15] = experiment: Compound was tested for inhibition of mouse locomotor activity after being administered intraperitoneally.; conditions: ip
Rattus norvegicus [16] = experiment: Percentage of rats showing signs of stereotyped behavior at 0.3 mg/kg subcutaneous dose and animals observed for 60 min postdose.; assay type: functional
Rattus norvegicus [17] = experiment: Effect on DOPA accumulation level at an intraperitoneal dose of 0.5 mg/kg in rat; assay type: functional
Rattus norvegicus [18] = experiment: Percentage of rats showing signs of stereotyped behavior at 15 mg/kg peroral dose and followed 1 hr later by 10 mg/kg sc of SKF-38393 and animals observed for 60 min postdose before being; assay type: functional
In short: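 Part 2: oral dose given to naive rats, six per dose, followed 1 h later by SKF 38393 (10 mg/kg sc). Stereotypy (repetitive rearing, head-swaying, sniffing, licking, gnawing lasting ≥5 s) rated over 60 min. Reported as percent of rats affected.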

Rattus norvegicus [19] = experiment: Percentage of rats showing signs of stereotyped behavior at 30 mg/kg peroral dose and animals observed for 60 min postdose.; assay type: functional; conditions: route oral
Rattus norvegicus [20] = experiment: Percentage of rats showing signs of stereotyped behavior at 30 mg/kg peroral dose and followed 1 hr later by 10 mg/kg sc of SKF-38393 and animals observed for 60 min postdose before being; assay type: functional; in short: as §4
Rattus norvegicus [21] = experiment: Compound was tested for inhibition of […] locomotor activity after being administered perorally.; assay type: functional; conditions: po
In short: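 Mice dosed orally and scored for inhibition of exploratory locomotor activity, with motor coordination (ataxia) also checked. ED50 generated from four to five doses using 5–12 animals per dose.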

Rattus norvegicus [22] = experiment: Percentage of rats showing signs of stereotyped behavior at 55 mg/kg peroral dose and followed 1 hr later by 10 mg/kg sc of SKF-38393 and animals observed for 60 min postdose before being; assay type: functional; in short: as §4
Rattus norvegicus [23] = experiment: Percentage of rats showing signs of stereotyped behavior at 110 mg/kg peroral dose and animals observed for 60 min postdose.; assay type: functional; conditions: route oral

SMILES: O=c1ccoc2cc(OCCCN3CCN(c4ccccc4)CC3)ccc12
- Reversal (Rattus norvegicus [1]): 56%
- inhibition in vivo at 2.5 mg/kg (Rattus norvegicus [2]): 68%
- inhibition [3]: 20%

SMILES: O=c1ccoc2cc(OCCCN3CCN(Cc4ccccc4)CC3)ccc12
- ED50 (Mus musculus [4]): > 30 mg/kg
- inhibition [3]: 31%

SMILES: CSc1ccc2c(c1)N(CCC1CCCCN1C)c1ccccc1S2 (configuration not stated) [THIORIDAZINE]
- EPS [5]: 3
- ED50 [6]: 3.9 mg/kg

SMILES: Cc1ccccc1N1CCN(CCCOc2ccc3c(=O)ccoc3c2)CC1
- ED50 (Rattus norvegicus [7]): > 30 mg/kg
- % reversal (Rattus norvegicus [8]): inactive
- inhibition [3]: 29%

SMILES: O=c1ccoc2cccc(OCCCN3CCN(c4ccccc4)CC3)c12
- ED50 (Rattus norvegicus [7]): > 30 mg/kg
- % reversal (Rattus norvegicus [8]): inactive
- inhibition [3]: 9%

SMILES: Cc1ccc(N2CCN(CCCOc3ccc4c(=O)ccoc4c3)CC2)cc1C
- Reversal (Rattus norvegicus [1]): -29%
- inhibition [3]: 41%

SMILES: O=c1ccoc2cc(OCCCN3CCN(c4ncccn4)CC3)ccc12
- ED50 (Rattus norvegicus [7]): 15.6 mg/kg
- ED50 (Mus musculus [4]): 12.4 mg/kg
- inhibition [3]: 0%

SMILES: O=c1ccoc2cc(OCCCN3CCc4c(oc5ccccc45)C3)ccc12
- ED50 (Rattus norvegicus [7]): > 30 mg/kg
- Reversal (Rattus norvegicus [1]): 29%
- ED50 (Mus musculus [4]): 13.5 mg/kg
- inhibition [3]: 8%

SMILES: O=c1ccoc2cc(OCCCN3CCN(c4ccc(Cl)c(Cl)c4)CC3)ccc12
- ED50 (Mus musculus [4]): 14 mg/kg
- inhibition [3]: 23%

SMILES: CCN(CCCOc1ccc2c(=O)ccoc2c1)CCCc1ccccc1
- ED50 (Mus musculus [4]): > 30 mg/kg
- inhibition [3]: 26%

SMILES: Nc1cccc(OCCCN2CCN(c3ccccc3)CC2)c1
- ED50 (Mus musculus [4]): 1.3 mg/kg

SMILES: O=c1ccoc2cc(OCCCN3CCN(c4cnccn4)CC3)ccc12
- ED50 (Mus musculus [4]): 26.3 mg/kg
- inhibition [3]: 17%

SMILES: O=c1ccoc2cc(OCCCN3CCC(c4ccccc4)CC3)ccc12
- inhibition [3]: 40%

SMILES: O=c1ccoc2cc(OCCCN3CCCN(c4ccccc4)CC3)ccc12
- IC50 (Dopamine receptor): 884 nM
- ED50 (Mus musculus [4]): > 30 mg/kg

SMILES: O=c1ccoc2ccc(OCCCCN3CCN(c4ncccn4)CC3)cc12
- ED50 (Rattus norvegicus [7]): 8.2 mg/kg
- IC50 (Dopamine receptor): 349 nM
- Reversal (Rattus norvegicus [1]): 100%
- ED50 (Mus musculus [4]): 3.6 mg/kg
- inhibition in vivo at 2.5 mg/kg (Rattus norvegicus [2]): 100%

SMILES: CCCN1CCCC(c2ccccc2)C1 (single isomer, unassigned; (+))
- Animals (Rattus norvegicus [9]): 100%
- Animals (Rattus norvegicus [10]): 16%
- ED200 (Rattus norvegicus [11]): 0.48 mg/kg
- ED50 (Rattus norvegicus [12]): 3 mg/kg

SMILES: O=c1ccoc2cc(OCCCN3CCN(c4ccc(F)cc4)CC3)ccc12
- Reversal (Rattus norvegicus [13]): -42%
- DOPA level (Rattus norvegicus [14]): 1.36 µg/g
- inhibition [3]: 24%

SMILES: O=c1ccoc2cc(OCCCN3CCN(c4ccccc4Cl)CC3)ccc12
- inhibition [3]: 59%

SMILES: O=c1ccoc2cc(OCCCN3CCC=C(c4ccccc4)C3)ccc12
- IC50 (Dopamine receptor): 243 nM
- ED50 (Mus musculus [4]): 30.3 mg/kg

SMILES: O=c1ccoc2cc(OCCCN3CCc4[nH]c5ccc(F)cc5c4C3)ccc12
- ED50 (Rattus norvegicus [7]): 5.5 mg/kg
- Reversal (Rattus norvegicus [1]): -44%
- ED50 (Mus musculus [4]): 7.5 mg/kg

SMILES: Cc1ccc(N2CCN(CCCOc3ccc4c(=O)ccoc4c3)CC2)cc1
- % reversal (Rattus norvegicus [8]): inactive
- inhibition [3]: 36%

SMILES: CN1CCc2cccc3c2[C@H]1Cc1ccc(O)c(O)c1-3 [APOMORPHINE]
- ED50 (Mus musculus [15]): > 30 mg/kg
- Animals (Rattus norvegicus [16]): 100%
- Reversal (Rattus norvegicus [1]): 104%
- ED50 (Mus musculus [4]): 6.4 mg/kg
- inhibition in vivo at 2.5 mg/kg (Rattus norvegicus [2]): 100%
- ED200 (Rattus norvegicus [11]): 0.005 mg/kg
- ED50 (Rattus norvegicus [12]): 0.03 mg/kg

SMILES: O=c1ccoc2cc(OCCCN3CCN(c4ccc(Cl)cc4)CC3)ccc12
- % reversal (Rattus norvegicus [8]): inactive
- inhibition [3]: 10%

SMILES: Cc1cccc(N2CCN(CCCOc3ccc4c(=O)ccoc4c3)CC2)c1
- % reversal (Rattus norvegicus [8]): inactive
- inhibition [3]: 38%

SMILES: O=c1ccoc2cc(OCCCCN3CCN(c4ccccc4)CC3)ccc12
- Reversal (Rattus norvegicus [1]): 63%
- inhibition [3]: 74%

SMILES: O=c1ccoc2cc(OCCCN3CCN(c4cccc(O)c4)CC3)ccc12
- inhibition [3]: 29%

SMILES: O=C1CN(CCCOc2ccc3c(=O)ccoc3c2)CC(=O)N1c1ccccc1
- ED50 (Mus musculus [4]): > 30 mg/kg
- inhibition [3]: 0%

SMILES: Cc1cccc(N2CCN(CCCOc3ccc4c(=O)ccoc4c3)CC2)c1C
- inhibition [3]: 0%

SMILES: O=C(CCCN1CCC(O)(c2ccc(Cl)cc2)CC1)c1ccc(F)cc1 [HALOPERIDOL]
- DOPA level (Rattus norvegicus [17]): 2.72 µg/g

SMILES: O=c1ccoc2cc(OCCCN3CCc4ccccc4C3)ccc12
- ED50 (Mus musculus [4]): 30 mg/kg
- inhibition [3]: 50%

SMILES: O=c1ccoc2ccc(OCCCCN3CCN(c4ccccc4)CC3)cc12
- Animals (Rattus norvegicus [18]): 0%
- Animals (Rattus norvegicus [19]): 0%
- Reversal (Rattus norvegicus [1]): 84%
- inhibition in vivo at 2.5 mg/kg (Rattus norvegicus [2]): 94%
- inhibition [3]: 73%

SMILES: C1=C(c2ccccc2)CCN(CCCCc2c[nH]c3ccccc23)C1
- Animals (Rattus norvegicus [19]): 0%
- Animals (Rattus norvegicus [20]): 0%
- ED50 (Mus musculus [4]): 0.1 mg/kg
- ED200 (Rattus norvegicus [11]): 0.29 mg/kg
- ED50 (Rattus norvegicus [21]): 4.8 mg/kg
- ED50 (Rattus norvegicus [12]): 4.69 mg/kg

SMILES: O=c1ccoc2cc(OCCCN3CC=C(c4ccccc4)CC3)ccc12
- ED50 (Rattus norvegicus [7]): 5.5 mg/kg
- Reversal (Rattus norvegicus [1]): 54%
- inhibition in vivo at 2.5 mg/kg (Rattus norvegicus [2]): 90%
- Animals (Rattus norvegicus [22]): 0%
- Animals (Rattus norvegicus [23]): 0%

SMILES: O=c1ccoc2cc(OCCCN3CCN(c4cccc(Cl)c4)CC3)ccc12
- Reversal (Rattus norvegicus [13]): -26%
- inhibition [3]: 35%

SMILES: COc1ccccc1N1CCN(CCCOc2ccc3c(=O)ccoc3c2)CC1
- inhibition [3]: 48%

SMILES: COc1ccc(N2CCN(CCCOc3ccc4c(=O)ccoc4c3)CC2)cc1
- inhibition [3]: 25%

Reference: ChEMBL document CHEMBL1125728, “Dopamine autoreceptor agonists as potential antipsychotics. 2. (Aminoalkoxy)-4H-1-benzopyran-4-ones” (J Med Chem, 1991)
